What was measured:
[1] = biological target: 11-beta-hydroxysteroid dehydrogenase 1 (Mus musculus, UniProt P50172); experiment: Inhibition of mouse liver microsome 11betaHSD1 expressed in HEK293 cells assessed as conversion of [3H]cortisone into [3H]cortisol by scintillation proximity assay; assay type: cell-based
Outline: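 Enzyme source: microsomes from HEK-293 cells stably transfected with full-length murine 11β-HSD1 (G418 700 µg/ml selection). Incubated with NADPH and [3H]cortisone. [3H]cortisol captured by monoclonal antibody on protein A-coated SPA beads. IC50 from curve fitting; mean of at least three independent experiments. Kinetics: cortisone 1.6–62.5 nM, with or without 1 µM inhibitor.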

[2] = biological target: T1, Peroxisome proliferator-activated receptor gamma (Homo sapiens, UniProt P37231); experiment: Agonist activity at human PPARgamma expressed in U2OS cells by luciferase transactivation assay; assay type: functional, cell-based
T1 sequence (P37231 whole entry): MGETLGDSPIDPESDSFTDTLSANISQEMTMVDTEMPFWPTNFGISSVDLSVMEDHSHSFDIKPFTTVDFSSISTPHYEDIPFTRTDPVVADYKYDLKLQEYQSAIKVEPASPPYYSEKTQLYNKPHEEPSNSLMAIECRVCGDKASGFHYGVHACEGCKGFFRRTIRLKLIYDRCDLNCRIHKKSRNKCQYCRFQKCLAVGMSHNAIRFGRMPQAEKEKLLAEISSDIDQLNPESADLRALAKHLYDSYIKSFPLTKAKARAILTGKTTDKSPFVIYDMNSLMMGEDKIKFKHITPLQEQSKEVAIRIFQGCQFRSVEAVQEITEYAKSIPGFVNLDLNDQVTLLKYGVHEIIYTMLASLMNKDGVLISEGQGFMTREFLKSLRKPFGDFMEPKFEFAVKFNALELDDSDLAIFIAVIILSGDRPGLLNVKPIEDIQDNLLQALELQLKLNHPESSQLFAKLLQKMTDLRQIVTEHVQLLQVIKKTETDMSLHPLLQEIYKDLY
Outline: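 Transfected U2OS cells (McCoy's 5A, 10% FBS) seeded the day before transfection. Each well received 60 ng DNA: hRXR, pCMV Gal, receptor expression vector and reporter. 24 h later, switched to 10% charcoal-stripped FBS DMEM and exposed to compound for 24 h (0.1% DMSO final). Luciferase normalized to galactosidase. EC50 from logistic dose-response fit; mean of at least three independent experiments.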

3T3-L1 [3] = experiment: Induction of adipogenesis in mouse 3T3L1 assessed as increase in triglyceride level at 1 uM after 5 days relative to control; assay type: functional
Outline: (§1)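 Confluent 3T3-L1 preadipocytes (DMEM, 10% newborn bovine serum) differentiated with 1 µM dexamethasone, 0.5 mM IBMX and 1.0 µg/ml insulin in DMEM with 5% NBS. Compound present at 0.1 or 1 µM; medium changed every 2 days over 5 days. Triglyceride normalized to protein in sonicated homogenates; expressed as % change versus vehicle control.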

3T3-L1 [4] = experiment: Induction of adipogenesis in mouse 3T3L1 assessed as increase in triglyceride level at 0.1 uM after 5 days relative to control; assay type: functional; outline: as §1

11-beta-hydroxysteroid dehydrogenase 1, sequence (P50172 whole entry): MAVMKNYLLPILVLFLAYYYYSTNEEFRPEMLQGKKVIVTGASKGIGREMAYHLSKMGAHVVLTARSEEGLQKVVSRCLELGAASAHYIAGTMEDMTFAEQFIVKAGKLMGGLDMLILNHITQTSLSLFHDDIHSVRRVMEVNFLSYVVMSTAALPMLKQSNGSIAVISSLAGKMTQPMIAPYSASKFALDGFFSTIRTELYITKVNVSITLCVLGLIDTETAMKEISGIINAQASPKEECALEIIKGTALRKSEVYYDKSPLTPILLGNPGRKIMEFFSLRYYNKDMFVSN

Row | Structure (SMILES) | IC50 [1] | EC50 [2] | Activity (3T3-L1 [3]) | Activity (3T3-L1 [4])
1 | CC(Cc1ccc(Oc2cc(N3CCN(c4ncccn4)CC3)nc(N)n2)cc1)(Oc1ccccc1)C(=O)O (stereo unspecified) | ≥ 10 µM | 6.13 µM |  | 
2 | CC(Cc1ccc(Oc2cc(N3CCN(C(=O)c4ccccc4)CC3)nc(N)n2)cc1)(Oc1ccccc1)C(=O)O (stereo unspecified) | 3.29 µM | ≥ 50 µM |  | 
3 | CCCc1ccc(C(=O)N2CCN(c3cc(Oc4ccc(CC(C)(Oc5ccccc5)C(=O)O)cc4)nc(N)n3)CC2)cc1 (stereo unspecified) | 0.49 µM | ≥ 50 µM |  | 
4 | COc1ccccc1C(=O)N1CCN(c2cc(Oc3ccc(CC(C)(Oc4ccccc4)C(=O)O)cc3)nc(N)n2)CC1 (stereo unspecified) | ≥ 10 µM | ≥ 50 µM |  | 
5 | CC(Cc1ccc(Oc2cc(N3CCN(Cc4ccc(C(C)(C)C)cc4)CC3)nc(N)n2)cc1)(Oc1ccccc1)C(=O)O (stereo unspecified) | 0.85 µM | 6.36 µM | -1.15% | -1.99%
6 | CC1(C)[C@@H](O[C@H]2O[C@H](C(=O)O)[C@@H](O)[C@H](O)[C@H]2O[C@@H]2O[C@H](C(=O)O)[C@@H](O)[C@H](O)[C@H]2O)CC[C@]2(C)[C@H]3C(=O)C=C4[C@@H]5C[C@@](C)(C(=O)O)CC[C@]5(C)CC[C@@]4(C)[C@]3(C)CC[C@@H]12 [GLYCYRRHIZIN] | 0.015 µM |  |  | 
7 | CC(Cc1ccc(Oc2cc(N3CCN(c4cccc(Cl)c4)CC3)nc(N)n2)cc1)(Oc1ccccc1)C(=O)O (stereo unspecified) | 1.52 µM | 4.47 µM | -37.99% | -19.32%
8 | CC(Cc1ccc(Oc2cc(N3CCN(CC4CCCCC4)CC3)nc(N)n2)cc1)(Oc1ccccc1)C(=O)O (stereo unspecified) | 1.32 µM | 5.54 µM | -15.43% | -30.21%

Reference: ChEMBL document CHEMBL1153062, “Discovery of novel dual functional agent as PPARgamma agonist and 11beta-HSD1 inhibitor for the treatment of diabetes” (Bioorg Med Chem, 2009)
